We go through one compound from ChEMBL document CHEMBL3612040, “Discovery of Selective Small Molecule Inhibitors of Monoacylglycerol Acyltransferase 3” (J Med Chem, 2015).

Where only a bound is given, the exact number is not on record here.

Data set [1] can be described thus: Oral bioavailability in mouse at 5 mg/kg. It is filed as ADME, organism-based. Particulars: in vivo; call rule not given here.
Data set [2] is described as follows: Volume of distribution in mouse at 1 mg/kg, iv. Type of data set: ADME, organism-based. The settings on record: in vivo. In short, it runs like this: (§1)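 Single 1 mg/kg intravenous dose in mice; systemic clearance, volume of distribution and effective half-life derived from plasma pharmacokinetics.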
Data set [3] is described as follows: AUClast in mouse at 5 mg/kg, po. It is filed as ADME, organism-based. Particulars: in vivo. On the set-up: dose 5 mg/kg, route oral, time 0 - last.
The target in data set [4] is Cytochrome P450 2D6 (Homo sapiens, UniProt P10635). Nature of the data set: Inhibition of human CYP2D6. It is filed as ADME.
Data set [5] deals with Salmonella typhimurium. Nature of the data set: Genotoxicity in Salmonella typhimurium by Amest test. It is filed as toxicity, organism-based. The settings on record: salmonella enterica subsp. enterica serovar typhimurium.
Data set [6] relates to HepG2. The data set can be described thus: Toxicity in human HepG2 cells up to 300 uM incubated for 72 hrs. It is filed as cell-based. The settings on record: hepg2, 72 h. In short, it runs like this: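 HepG2 cells incubated with compound up to 300 µM for 72 hours.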
Data set [7] concerns the target Cytochrome P450 2C9 (Homo sapiens, UniProt P11712). Nature of the data set: Inhibition of human CYP2C9. Type of data set: ADME.
Data set [8] addresses T1, Peroxisome proliferator-activated receptor gamma (Homo sapiens, UniProt P37231).
T1 sequence (P37231 whole entry): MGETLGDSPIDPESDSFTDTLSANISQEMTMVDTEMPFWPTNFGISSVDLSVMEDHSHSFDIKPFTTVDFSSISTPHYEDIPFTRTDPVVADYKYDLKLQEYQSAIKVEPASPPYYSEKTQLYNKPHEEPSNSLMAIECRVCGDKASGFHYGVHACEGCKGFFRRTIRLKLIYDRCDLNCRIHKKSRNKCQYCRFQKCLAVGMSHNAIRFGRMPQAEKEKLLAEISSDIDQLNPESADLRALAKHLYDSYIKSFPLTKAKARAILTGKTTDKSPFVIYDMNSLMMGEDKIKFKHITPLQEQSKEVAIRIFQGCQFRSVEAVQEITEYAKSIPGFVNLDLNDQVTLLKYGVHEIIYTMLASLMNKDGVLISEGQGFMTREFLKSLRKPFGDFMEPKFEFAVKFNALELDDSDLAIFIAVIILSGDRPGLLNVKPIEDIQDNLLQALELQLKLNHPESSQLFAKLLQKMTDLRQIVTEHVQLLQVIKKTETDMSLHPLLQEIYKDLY
The data set can be described thus: Inhibition of PPARgamma (unknown origin).

Data set [9] is described as follows: Half life in mouse at 1 mg/kg, iv. Type of data set: ADME, organism-based. The settings on record: in vivo. The gist of the method:
as §1

Data set [10] is described as follows: Lipophilicity, logD of the compound at pH 7.4. Type of data set: physicochemical. Particulars: buffer. In short, it runs like this:
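Shake-flask octanol:water partition at pH 7.4, with MS analysis of samples.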

The nature of data set [11]: Intrinsic clearance in human liver microsomes. Type of data set: ADME. The settings on record: read-out: CLH.
The target in data set [12] is Voltage-gated inwardly rectifying potassium channel KCNH2 (Homo sapiens, UniProt Q12809). The data set can be described thus: Inhibition of human ERG.
For data set [13], the target named is T2, Cytochrome P450 2C8 (Homo sapiens, UniProt P10632).
T2 sequence (P10632 whole entry): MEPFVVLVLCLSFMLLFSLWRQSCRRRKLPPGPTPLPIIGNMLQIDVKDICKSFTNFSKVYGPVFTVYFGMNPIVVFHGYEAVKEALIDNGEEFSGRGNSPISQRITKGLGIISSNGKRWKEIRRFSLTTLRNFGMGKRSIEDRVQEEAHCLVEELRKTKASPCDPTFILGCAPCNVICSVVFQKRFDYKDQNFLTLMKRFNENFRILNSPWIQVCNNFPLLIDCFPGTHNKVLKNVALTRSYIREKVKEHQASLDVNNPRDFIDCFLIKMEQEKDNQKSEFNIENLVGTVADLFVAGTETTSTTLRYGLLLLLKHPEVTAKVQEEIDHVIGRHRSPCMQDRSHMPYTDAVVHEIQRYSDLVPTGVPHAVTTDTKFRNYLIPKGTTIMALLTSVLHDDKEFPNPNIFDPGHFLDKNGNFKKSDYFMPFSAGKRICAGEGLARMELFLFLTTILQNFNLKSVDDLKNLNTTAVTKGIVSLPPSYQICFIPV
Nature of the data set: Inhibition of human CYP2C8. Type of data set: ADME.

A short description of data set [14]: Apparent permeability in RRCK cells. The settings on record: dog, MDCK. It is filed as ADME, cell-based, Canis lupus familiaris, MDCKII-LE.
A short description of data set [15]: Cmax in mouse at 5 mg/kg, po. Type of data set: ADME, organism-based. On the set-up: dose 5 mg/kg, route oral. The settings on record: in vivo.
Data set [16] addresses T3, Cytochrome P450 1A2 (Homo sapiens, UniProt P05177).
T3 sequence (P05177 whole entry): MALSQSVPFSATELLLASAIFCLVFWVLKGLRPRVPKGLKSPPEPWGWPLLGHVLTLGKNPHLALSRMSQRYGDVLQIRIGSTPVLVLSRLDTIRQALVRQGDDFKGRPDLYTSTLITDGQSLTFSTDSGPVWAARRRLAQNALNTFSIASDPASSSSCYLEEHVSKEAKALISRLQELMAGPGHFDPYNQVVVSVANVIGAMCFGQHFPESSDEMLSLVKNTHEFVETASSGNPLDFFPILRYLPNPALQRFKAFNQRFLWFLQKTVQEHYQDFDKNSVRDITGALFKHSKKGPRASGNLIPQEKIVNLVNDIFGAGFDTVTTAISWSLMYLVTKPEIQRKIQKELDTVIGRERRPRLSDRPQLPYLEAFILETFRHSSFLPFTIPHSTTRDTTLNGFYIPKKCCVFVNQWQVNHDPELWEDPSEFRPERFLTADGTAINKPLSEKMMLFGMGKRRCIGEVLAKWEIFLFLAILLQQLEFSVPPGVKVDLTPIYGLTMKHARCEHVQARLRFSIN
The data set can be described thus: Inhibition of human CYP1A2. It is filed as ADME.

The target in data set [17] is T4, Diacylglycerol O-acyltransferase 2 (Homo sapiens, UniProt Q96PD7).
T4 sequence (Q96PD7 whole entry): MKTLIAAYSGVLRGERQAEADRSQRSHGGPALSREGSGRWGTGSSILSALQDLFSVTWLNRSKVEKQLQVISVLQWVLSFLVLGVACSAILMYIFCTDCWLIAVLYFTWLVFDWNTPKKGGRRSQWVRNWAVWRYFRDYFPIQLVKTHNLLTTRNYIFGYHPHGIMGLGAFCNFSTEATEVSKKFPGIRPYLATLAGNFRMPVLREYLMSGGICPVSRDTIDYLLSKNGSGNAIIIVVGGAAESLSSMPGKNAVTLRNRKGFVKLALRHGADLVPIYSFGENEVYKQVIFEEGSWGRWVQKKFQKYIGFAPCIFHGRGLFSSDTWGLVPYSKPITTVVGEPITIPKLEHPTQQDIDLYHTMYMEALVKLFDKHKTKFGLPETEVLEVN
Nature of the data set: Inhibition of DGAT2 (unknown origin) using [1-14C]decanoyl-CoA and didecanoyl-sn-glycerol substrates incubated for 40 mins. The gist of the method: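 DGAT2 membrane fraction (0.01 mg/mL) in 100 mM Hepes-NaOH pH 7.4, 20 mM MgCl2, 200 nM MAFP. Compound first held 20 min with 0.04% fatty-acid-free BSA, then preincubated 120 min at RT with enzyme. Started with 30 µM [1-14C]decanoyl-CoA and 125 µM 1,2-didecanoyl-sn-glycerol; ran 40 min at RT, acid-stopped. Labelled TAG read by scintillation after phase partitioning.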

Chain of Cytochrome P450 2D6 (P10635 whole entry): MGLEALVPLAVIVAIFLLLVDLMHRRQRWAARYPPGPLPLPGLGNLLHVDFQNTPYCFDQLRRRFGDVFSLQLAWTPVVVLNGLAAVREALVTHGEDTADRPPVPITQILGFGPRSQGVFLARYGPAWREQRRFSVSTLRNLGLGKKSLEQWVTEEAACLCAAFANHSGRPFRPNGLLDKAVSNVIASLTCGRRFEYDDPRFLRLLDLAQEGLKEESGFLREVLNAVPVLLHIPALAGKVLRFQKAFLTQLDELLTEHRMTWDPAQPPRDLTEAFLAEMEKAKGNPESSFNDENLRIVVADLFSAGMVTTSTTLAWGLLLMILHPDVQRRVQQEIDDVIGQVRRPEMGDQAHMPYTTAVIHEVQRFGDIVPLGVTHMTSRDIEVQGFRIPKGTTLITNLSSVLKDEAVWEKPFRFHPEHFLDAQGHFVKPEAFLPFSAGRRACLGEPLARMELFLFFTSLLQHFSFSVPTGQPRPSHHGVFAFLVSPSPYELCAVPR
Chain of Cytochrome P450 2C9 (P11712 whole entry): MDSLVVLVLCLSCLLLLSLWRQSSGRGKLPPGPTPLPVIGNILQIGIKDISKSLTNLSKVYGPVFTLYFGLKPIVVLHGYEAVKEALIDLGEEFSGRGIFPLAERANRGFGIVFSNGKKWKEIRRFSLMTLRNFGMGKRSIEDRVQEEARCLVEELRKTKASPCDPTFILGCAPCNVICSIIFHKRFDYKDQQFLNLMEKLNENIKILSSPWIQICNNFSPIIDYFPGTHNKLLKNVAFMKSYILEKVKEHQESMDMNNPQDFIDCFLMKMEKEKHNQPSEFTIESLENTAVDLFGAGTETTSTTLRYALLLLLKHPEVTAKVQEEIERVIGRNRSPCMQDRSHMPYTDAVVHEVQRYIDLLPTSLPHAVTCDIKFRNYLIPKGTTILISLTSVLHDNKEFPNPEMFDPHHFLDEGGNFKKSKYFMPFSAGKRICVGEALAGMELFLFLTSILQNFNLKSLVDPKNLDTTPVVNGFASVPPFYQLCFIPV
Chain of Voltage-gated inwardly rectifying potassium channel KCNH2 (Q12809 whole entry): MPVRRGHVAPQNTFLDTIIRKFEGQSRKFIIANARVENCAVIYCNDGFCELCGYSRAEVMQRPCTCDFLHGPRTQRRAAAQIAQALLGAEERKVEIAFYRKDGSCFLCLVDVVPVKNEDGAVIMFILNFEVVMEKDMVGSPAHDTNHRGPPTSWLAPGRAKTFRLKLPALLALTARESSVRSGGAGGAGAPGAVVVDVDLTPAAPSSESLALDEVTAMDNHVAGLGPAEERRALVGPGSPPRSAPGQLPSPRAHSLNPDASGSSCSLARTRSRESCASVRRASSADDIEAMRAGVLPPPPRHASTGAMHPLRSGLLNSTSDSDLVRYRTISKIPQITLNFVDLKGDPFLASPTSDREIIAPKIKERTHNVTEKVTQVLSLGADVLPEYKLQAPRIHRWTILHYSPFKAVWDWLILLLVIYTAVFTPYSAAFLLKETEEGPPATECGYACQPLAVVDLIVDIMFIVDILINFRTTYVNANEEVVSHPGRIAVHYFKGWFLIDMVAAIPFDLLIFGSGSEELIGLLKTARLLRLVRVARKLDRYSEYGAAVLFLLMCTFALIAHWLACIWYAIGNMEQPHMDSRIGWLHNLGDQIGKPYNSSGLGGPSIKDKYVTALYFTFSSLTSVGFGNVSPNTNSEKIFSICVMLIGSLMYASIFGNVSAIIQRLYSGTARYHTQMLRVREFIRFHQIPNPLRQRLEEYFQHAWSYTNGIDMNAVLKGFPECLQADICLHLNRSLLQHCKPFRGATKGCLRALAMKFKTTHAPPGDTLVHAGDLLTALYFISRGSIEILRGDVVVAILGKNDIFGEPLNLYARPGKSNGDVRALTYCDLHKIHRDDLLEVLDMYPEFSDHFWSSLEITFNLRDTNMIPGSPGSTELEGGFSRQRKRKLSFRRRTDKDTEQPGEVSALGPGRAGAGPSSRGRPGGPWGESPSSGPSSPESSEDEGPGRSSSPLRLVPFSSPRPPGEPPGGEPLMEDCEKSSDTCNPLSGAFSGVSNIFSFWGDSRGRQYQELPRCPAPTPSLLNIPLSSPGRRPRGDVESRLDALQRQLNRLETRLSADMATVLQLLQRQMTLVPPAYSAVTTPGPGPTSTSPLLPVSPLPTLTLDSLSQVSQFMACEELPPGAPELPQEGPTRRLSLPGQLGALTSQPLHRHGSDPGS

Turning to `COc1cccc(CC(=O)N2Cc3ccc(S(=O)(=O)Nc4cnn(C5CCC5)n4)cc3C2)c1`, the bioavailability in data set [1] came to 74%. In [2], this compound came in with a Vd of 0.17 L/kg. The compound also came in with an AUC(0-t) in data set [3] of 27 µg·h/mL. Also, the “inhibition (INH)” value in data set [4], in data set [7], in data set [12], in [13] and in data set [16] was “Not Active” in each case. Also, the Activity result in [5] and in data set [6] was “Non-toxic” in each case. Moreover, the IC50 in [8] was 4 µM; in data set [17] it was more than 100 µM. Besides, in data set [9], the half-life is 1.4 h. For the same compound, the pH-dependent lipophilicity (logD) in [10] was determined as 1.7. Also, in data set [11], the microsomal CLint is 22 µL/min/mg. In addition, the apparent permeability (Papp) in [14] amounted to 120 nm/s. Further, the concentration in data set [15] peaked (Cmax) at 9.3 µg/mL.
